According to ChEMBL document CHEMBL5058577, “EUbOPEN Chemogenomics Library 2 (Multiplex)” (2022):

Test system: Fibroblast
Experiment: Multiplex assay against human fibroblast
Type: toxicity, cell-based
In short: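 Live cells were stained at seeding with Hoechst33342, BioTracker Green Microtubule Cytoskeleton Dye, MitoTracker Red and Annexin V Alexa Fluor 680. Following compound addition, they were imaged on a CQ1 microscope at 37°C and 5% CO2 and gated by CellPathfinder machine learning into Hoechst high-intensity objects or normal cells, with normal cells split into healthy, pyknosed or fragmented nuclei and pyknosed cells into mitotic or apoptotic. Tubulin, mitochondrial-mass and membrane-permeability phenotypes are per cents of healthy-nucleus cells.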

[1] = 12 h, 1 µM, compound concentration 1 uM, replicate 1
[2] = 12 h, 1 µM, compound concentration 1 uM, replicate 2
[3] = 12 h, 10 µM, compound concentration 10 uM, replicate 1
[4] = 12 h, 10 µM, compound concentration 10 uM, replicate 2
[5] = 24 h, 1 µM, compound concentration 1 uM, replicate 1
[6] = 24 h, 1 µM, compound concentration 1 uM, replicate 2
[7] = 24 h, 10 µM, compound concentration 10 uM, replicate 1
[8] = 24 h, 10 µM, compound concentration 10 uM, replicate 2
[9] = 48 h, 1 µM, compound concentration 1 uM, replicate 1
[10] = 48 h, 1 µM, compound concentration 1 uM, replicate 2
[11] = 48 h, 10 µM, compound concentration 10 uM, replicate 1
[12] = 48 h, 10 µM, compound concentration 10 uM, replicate 2

SMILES: Cc1ccccc1C(=O)Nc1ccc(C(=O)N2CCCC(N(C)C)c3ccccc32)cc1.Cl (centres undefined)
- Population Apoptotic (%) [1]: 52%
- Population Fragmented Nuclei (%) [1]: 16%
- Population Healthy Nuclei (%) [1]: 71%
- Population Hoechst High Intensity Objects (%) [1]: 0%
- Population Membrane Permeable-Phenotype (%) [1]: 0%
- Population Mitochondria Different-Phenotype (%) [1]: 5%
- Population Mitotic Cells (%) [1]: 47%
- Population Normal (%) [1]: 100%
- Population Pyknosed Nuclei (%) [1]: 12%
- Population Tubulin-Different-Phenotype (%) [1]: 31%
- Total Cell Count [1]: 167
- Population Apoptotic (%) [2]: 36%
- Population Fragmented Nuclei (%) [2]: 22%
- Population Healthy Nuclei (%) [2]: 55%
- Population Hoechst High Intensity Objects (%) [2]: 1%
- Population Membrane Permeable-Phenotype (%) [2]: 10%
- Population Mitochondria Different-Phenotype (%) [2]: 3%
- Population Mitotic Cells (%) [2]: 63%
- Population Normal (%) [2]: 98%
- Population Pyknosed Nuclei (%) [2]: 21%
- Population Tubulin-Different-Phenotype (%) [2]: 45%
- Total Cell Count [2]: 155
- Population Apoptotic (%) [3]: 58%
- Population Fragmented Nuclei (%) [3]: 26%
- Population Healthy Nuclei (%) [3]: 50%
- Population Hoechst High Intensity Objects (%) [3]: 1%
- Population Membrane Permeable-Phenotype (%) [3]: 1%
- Population Mitochondria Different-Phenotype (%) [3]: 12%
- Population Mitotic Cells (%) [3]: 41%
- Population Normal (%) [3]: 98%
- Population Pyknosed Nuclei (%) [3]: 22%
- Population Tubulin-Different-Phenotype (%) [3]: 70%
- Total Cell Count [3]: 108
- Population Apoptotic (%) [4]: 45%
- Population Fragmented Nuclei (%) [4]: 29%
- Population Healthy Nuclei (%) [4]: 47%
- Population Hoechst High Intensity Objects (%) [4]: 4%
- Population Membrane Permeable-Phenotype (%) [4]: 4%
- Population Mitotic Cells (%) [4]: 54%
- Population Normal (%) [4]: 95%
- Population Pyknosed Nuclei (%) [4]: 23%
- Population Tubulin-Different-Phenotype (%) [4]: 61%
- Total Cell Count [4]: 109
- Population Apoptotic (%) [5]: 38%
- Population Fragmented Nuclei (%) [5]: 15%
- Population Healthy Nuclei (%) [5]: 76%
- Population Hoechst High Intensity Objects (%) [5]: 1%
- Population Membrane Permeable-Phenotype (%) [5]: 0%
- Population Mitochondria Different-Phenotype (%) [5]: 8%
- Population Mitotic Cells (%) [5]: 61%
- Population Normal (%) [5]: 98%
- Population Pyknosed Nuclei (%) [5]: 8%
- Population Tubulin-Different-Phenotype (%) [5]: 30%
- Total Cell Count [5]: 160
- Population Apoptotic (%) [6]: 43%
- Population Fragmented Nuclei (%) [6]: 28%
- Population Healthy Nuclei (%) [6]: 49%
- Population Hoechst High Intensity Objects (%) [6]: 5%
- Population Membrane Permeable-Phenotype (%) [6]: 8%
- Population Mitochondria Different-Phenotype (%) [6]: 2%
- Population Mitotic Cells (%) [6]: 56%
- Population Normal (%) [6]: 94%
- Population Pyknosed Nuclei (%) [6]: 21%
- Population Tubulin-Different-Phenotype (%) [6]: 50%
- Total Cell Count [6]: 157
- Population Apoptotic (%) [7]: 58%
- Population Fragmented Nuclei (%) [7]: 30%
- Population Healthy Nuclei (%) [7]: 58%
- Population Hoechst High Intensity Objects (%) [7]: 1%
- Population Membrane Permeable-Phenotype (%) [7]: 0%
- Population Mitochondria Different-Phenotype (%) [7]: 12%
- Population Mitotic Cells (%) [7]: 41%
- Population Normal (%) [7]: 98%
- Population Pyknosed Nuclei (%) [7]: 11%
- Population Tubulin-Different-Phenotype (%) [7]: 68%
- Total Cell Count [7]: 111
- Population Apoptotic (%) [8]: 57%
- Population Fragmented Nuclei (%) [8]: 37%
- Population Healthy Nuclei (%) [8]: 42%
- Population Hoechst High Intensity Objects (%) [8]: 4%
- Population Membrane Permeable-Phenotype (%) [8]: 9%
- Population Mitochondria Different-Phenotype (%) [8]: 11%
- Population Mitotic Cells (%) [8]: 42%
- Population Normal (%) [8]: 95%
- Population Pyknosed Nuclei (%) [8]: 20%
- Population Tubulin-Different-Phenotype (%) [8]: 72%
- Total Cell Count [8]: 107
- Population Apoptotic (%) [9]: 33%
- Population Fragmented Nuclei (%) [9]: 13%
- Population Healthy Nuclei (%) [9]: 79%
- Population Hoechst High Intensity Objects (%) [9]: 3%
- Population Membrane Permeable-Phenotype (%) [9]: 0%
- Population Mitochondria Different-Phenotype (%) [9]: 4%
- Population Mitotic Cells (%) [9]: 66%
- Population Normal (%) [9]: 96%
- Population Pyknosed Nuclei (%) [9]: 7%
- Population Tubulin-Different-Phenotype (%) [9]: 28%
- Total Cell Count [9]: 158
- Population Apoptotic (%) [10]: 53%
- Population Fragmented Nuclei (%) [10]: 32%
- Population Healthy Nuclei (%) [10]: 50%
- Population Membrane Permeable-Phenotype (%) [10]: 8%
- Population Mitochondria Different-Phenotype (%) [10]: 5%
- Population Mitotic Cells (%) [10]: 46%
- Population Pyknosed Nuclei (%) [10]: 17%
- Population Tubulin-Different-Phenotype (%) [10]: 54%
- Total Cell Count [10]: 155
- Population Apoptotic (%) [11]: 91%
- Population Fragmented Nuclei (%) [11]: 24%
- Population Healthy Nuclei (%) [11]: 60%
- Population Hoechst High Intensity Objects (%) [11]: 7%
- Population Membrane Permeable-Phenotype (%) [11]: 0%
- Population Mitochondria Different-Phenotype (%) [11]: 12%
- Population Mitotic Cells (%) [11]: 8%
- Population Normal (%) [11]: 92%
- Population Pyknosed Nuclei (%) [11]: 14%
- Population Tubulin-Different-Phenotype (%) [11]: 51%
- Total Cell Count [11]: 88
- Population Apoptotic (%) [12]: 73%
- Population Fragmented Nuclei (%) [12]: 43%
- Population Healthy Nuclei (%) [12]: 43%
- Population Hoechst High Intensity Objects (%) [12]: 3%
- Population Membrane Permeable-Phenotype (%) [12]: 8%
- Population Mitochondria Different-Phenotype (%) [12]: 14%
- Population Mitotic Cells (%) [12]: 26%
- Population Normal (%) [12]: 96%
- Population Pyknosed Nuclei (%) [12]: 13%
- Population Tubulin-Different-Phenotype (%) [12]: 70%
- Total Cell Count [12]: 113
